This note sets out measurements from paper PMC3302728 (Nature Communications, 2011).

By EC50 is commonly meant the midpoint of the concentration-response curve. A lower EC50 goes with an effect from little substance.

The target of test [1] is GluN1/GluN2D NMDA receptor (Rattus norvegicus, UniProt P35439+Q62645). Kind of test: EC50 of agonist response. Type of test: cell-based. Summed up:
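Xenopus laevis oocytes injected with 5-10 ng cRNA (GluN1:GluN2 ratio 1:2), stored at 15°C, recorded 2-4 days later at 23°C. Two-electrode voltage clamp at -30 to -60 mV in pH 7.4 HEPES bath with Ba2+ and 30 μM glycine. Concentration-response curves fitted per oocyte with a Hill equation to give EC50 and Hill coefficient.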

In test [2] the target is GluN2D ligand-binding domain (Rattus norvegicus, UniProt Q62645, DEL565-685). Briefly: X-ray crystallography. To be noted: co-crystal with 10 mM ligand; D1-D2 cleft.
Chain of GluN2D ligand-binding domain (Q62645 424-564, stated change not applied): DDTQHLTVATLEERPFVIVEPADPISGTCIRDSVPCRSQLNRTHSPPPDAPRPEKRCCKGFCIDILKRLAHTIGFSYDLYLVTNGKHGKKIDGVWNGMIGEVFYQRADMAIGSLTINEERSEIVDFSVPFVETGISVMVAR
Chain of GluN2D ligand-binding domain (Q62645 686-827, stated change not applied): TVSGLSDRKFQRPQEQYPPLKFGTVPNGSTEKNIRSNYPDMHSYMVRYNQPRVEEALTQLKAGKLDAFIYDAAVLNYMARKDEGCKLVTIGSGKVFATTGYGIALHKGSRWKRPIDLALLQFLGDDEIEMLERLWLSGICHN

Chain of GluN1/GluN2D NMDA receptor (Q62645 28-1323, other chains not shown): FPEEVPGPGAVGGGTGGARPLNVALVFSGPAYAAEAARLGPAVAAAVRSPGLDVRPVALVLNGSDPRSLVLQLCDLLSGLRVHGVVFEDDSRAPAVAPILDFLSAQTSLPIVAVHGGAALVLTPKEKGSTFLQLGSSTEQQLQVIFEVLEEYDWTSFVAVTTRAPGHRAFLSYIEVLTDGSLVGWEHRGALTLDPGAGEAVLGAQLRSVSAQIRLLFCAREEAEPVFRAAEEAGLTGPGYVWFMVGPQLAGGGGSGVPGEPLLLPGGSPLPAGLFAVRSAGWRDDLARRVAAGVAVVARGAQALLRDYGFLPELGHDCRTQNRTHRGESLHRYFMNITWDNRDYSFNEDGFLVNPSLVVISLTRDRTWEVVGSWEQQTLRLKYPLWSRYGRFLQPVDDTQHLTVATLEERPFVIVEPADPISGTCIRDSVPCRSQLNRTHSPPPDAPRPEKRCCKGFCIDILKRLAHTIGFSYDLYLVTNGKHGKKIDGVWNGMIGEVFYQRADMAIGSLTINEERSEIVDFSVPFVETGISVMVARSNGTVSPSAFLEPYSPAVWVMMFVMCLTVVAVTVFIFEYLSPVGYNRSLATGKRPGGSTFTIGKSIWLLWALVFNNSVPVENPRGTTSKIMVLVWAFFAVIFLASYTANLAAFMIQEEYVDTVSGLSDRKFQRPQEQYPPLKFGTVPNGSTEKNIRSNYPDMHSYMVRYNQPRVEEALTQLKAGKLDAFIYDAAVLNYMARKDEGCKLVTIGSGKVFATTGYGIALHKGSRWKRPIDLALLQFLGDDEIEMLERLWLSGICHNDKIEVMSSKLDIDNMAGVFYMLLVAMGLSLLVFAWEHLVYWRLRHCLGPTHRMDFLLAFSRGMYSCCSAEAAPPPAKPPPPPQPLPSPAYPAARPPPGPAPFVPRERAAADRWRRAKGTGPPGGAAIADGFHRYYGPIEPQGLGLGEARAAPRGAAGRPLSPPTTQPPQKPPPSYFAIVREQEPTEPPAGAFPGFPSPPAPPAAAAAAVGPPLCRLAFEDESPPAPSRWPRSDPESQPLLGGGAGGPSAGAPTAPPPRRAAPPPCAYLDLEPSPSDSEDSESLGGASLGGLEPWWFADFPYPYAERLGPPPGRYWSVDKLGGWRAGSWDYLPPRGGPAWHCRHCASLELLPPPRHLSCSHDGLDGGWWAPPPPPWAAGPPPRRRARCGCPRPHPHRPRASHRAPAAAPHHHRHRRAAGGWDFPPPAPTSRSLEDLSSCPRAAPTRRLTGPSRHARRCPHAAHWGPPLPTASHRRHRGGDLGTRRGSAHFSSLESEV

On to `N[C@@H](CC(=O)O)C(=O)O` [L-aspartate], for which, in test [1], the EC50 is 5 µM. Also, in test [2], the X-ray crystallography result is “GluN2D ligand-binding domain structures in complex with D- and L-glutamate, L-aspartate, and NMDA”.
Consider `N[C@H](CCC(=O)O)C(=O)O` [D-glutamate], for which the X-ray crystallography entry in test [2] is “GluN2D ligand-binding domain structures in complex with D- and L-glutamate, L-aspartate, and NMDA”.
Regarding `N[C@@H](CCC(=O)O)C(=O)O` [L-glutamate], in test [2], the X-ray crystallography entry was “GluN2D ligand-binding domain structures in complex with D- and L-glutamate, L-aspartate, and NMDA”.
